≈ marks a conversion by molar mass, not a printed value.
Legend:
Assay type in all cases: functional
Details in all cases: 168 h
[1] = system: Mycobacterium tuberculosis; experiment: Antitubercular activity against rifampin-resistant Mycobacterium tuberculosis H37Rv ATCC 27294 after 7 days by microplate alamar blue assay
How it was run: (§1)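 12.8 mM DMSO stocks; two-fold dilutions in Middlebrook 7H12 broth, final 128 to 0.5 µM. Inoculum 2 × 10⁵ cfu/mL, 37 °C. On day 7, Tween 80 plus Alamar Blue added; fluorescence read (ex 530/em 590 nm) after 16-24 h more. MIC = lowest concentration giving ≥90% fluorescence drop versus bacteria-only controls; mean of two runs. RMP and INH positive controls.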

[2] = system: Mycobacterium tuberculosis; experiment: Antitubercular activity against streptomycin-resistant Mycobacterium tuberculosis H37Rv ATCC 27294 after 7 days by microplate alamar blue assay; how it was run: as §1
[3] = system: Mycobacterium tuberculosis; experiment: Antitubercular activity against isoniazid-resistant Mycobacterium tuberculosis H37Rv ATCC 27294 after 7 days by microplate alamar blue assay; how it was run: as §1

| Structure (SMILES) | MIC [1] [µM] | MIC [2] [µM] | MIC [3] [µM] |
| --- | --- | --- | --- |
| CCOC(=O)c1cc(-c2cccc(Oc3cc(C(F)(F)F)nc4ccccc34)c2)on1 | 1.27 (≈ 0.544 µg/mL) | 1.4 (≈ 0.6 µg/mL) | 1.63 (≈ 0.698 µg/mL) |
| CCOC(=O)c1cc(COc2cc(C(F)(F)F)nc3cc(C(F)(F)F)cc(C(F)(F)F)c23)on1 | 0.99 (≈ 0.497 µg/mL) | 1.55 (≈ 0.779 µg/mL) | 0.98 (≈ 0.492 µg/mL) |
| NNC(=O)c1ccncc1 [ISONIAZID] | 0.43 (≈ 0.059 µg/mL) | 0.45 (≈ 0.0617 µg/mL) | > 128 |
| CO[C@H]1/C=C/O[C@@]2(C)Oc3c(C)c(O)c4c(O)c(c(/C=N/N5CCN(C)CC5)c(O)c4c3C2=O)NC(=O)/C(C)=C\C=C\[C@H](C)[C@H](O)[C@@H](C)[C@@H](O)[C@@H](C)[C@H](OC(C)=O)[C@@H]1C [RIFAMPIN] | > 32 | 0.05 (≈ 0.0411 µg/mL) | 0.06 (≈ 0.0494 µg/mL) |
| CN[C@@H]1[C@H](O[C@H]2[C@H](O[C@H]3[C@H](O)[C@@H](O)[C@H](N=C(N)N)[C@@H](O)[C@@H]3N=C(N)N)O[C@@H](C)[C@]2(O)C=O)O[C@@H](CO)[C@H](O)[C@H]1O [STREPTOMYCIN] | 0.2 (≈ 0.116 µg/mL) | > 32 | 0.38 (≈ 0.221 µg/mL) |

— ChEMBL document CHEMBL1153363, “Structure-activity relationships for a series of quinoline-based compounds active against replicating and nonreplicating Mycobacterium tuberculosis” (J Med Chem, 2009)
